In experiment [1] the test system is Lacticaseibacillus casei. Kind of experiment: Antibacterial activity against Lactobacillus casei ATCC 7469 assessed as growth inhibition. Format: functional.
In experiment [2] the test system is Enterococcus faecium. Put plainly: Antibacterial activity against Streptococcus faecium ATCC 8043 assessed as growth inhibition. Type of experiment: functional.
For experiment [3], the system named is Lacticaseibacillus casei. Kind of experiment: Antibacterial activity against methotrexate-resistant Lactobacillus casei assessed as growth inhibition up to 4 ug/ml. Type of experiment: functional, organism-based.
The subject of experiment [4] is Enterococcus faecium. Kind of experiment: Antibacterial activity against methotrexate-resistant Streptococcus faecium assessed as growth inhibition up to 4 ug/ml. Type of experiment: functional, organism-based.
Another experiment deals with Pediococcus. Put plainly: Antimicrobial activity against Pediococcus cerevisiae ATCC 8081 assessed as growth inhibition. Type of experiment: functional.
Experiment [5] addresses Dihydrofolate reductase (Lactobacillus casei) (UniProt P00381). Put plainly: Inhibition of Lactobacillus casei DHFR at 1 X 10^-4 M relative to control. To be noted: Lacticaseibacillus casei.
Experiment [6] has as its target T1, Thymidylate synthase (Lactobacillus casei) (UniProt P00469).
T1 sequence (whole entry): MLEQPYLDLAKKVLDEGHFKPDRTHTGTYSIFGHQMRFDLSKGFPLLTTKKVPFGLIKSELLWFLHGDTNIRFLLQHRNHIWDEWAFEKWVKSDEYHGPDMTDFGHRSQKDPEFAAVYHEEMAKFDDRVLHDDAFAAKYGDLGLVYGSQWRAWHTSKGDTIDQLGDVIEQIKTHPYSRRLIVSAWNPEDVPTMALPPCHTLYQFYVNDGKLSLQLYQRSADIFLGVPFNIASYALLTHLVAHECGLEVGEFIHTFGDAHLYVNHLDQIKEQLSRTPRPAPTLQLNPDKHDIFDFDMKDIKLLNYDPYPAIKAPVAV
Put plainly: Inhibition of Lactobacillus casei thymidylate synthase assessed as conversion of dUMP32 to dTP32PP at 6 X 10^-5 M after 30 mins relative to control. The following applies: Lacticaseibacillus casei.

The subject of experiment [7] is Lacticaseibacillus casei. Kind of experiment: Inhibition of 5-[14C]methyltetrahydrofolate uptake in Lactobacillus casei at 4 X 10^-7 M relative to control. Type of experiment: functional. A digest of the protocol: (§1)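 Cells (1.0 × 10⁹, 1.0 mg dry weight) in 0.1 M potassium phosphate pH 6.5 with 1% glucose and […] (40000 cpm) 5-[¹⁴C]methyltetrahydrofolate, 1.0 mL total. Incubated 1 min at 37 °C, then stopped by membrane filtration with three ice-cold saline washes. Dried filters were scintillation counted. Uptake is compared with a control.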

The subject of experiment [8] is Lacticaseibacillus casei. Put plainly: Inhibition of 5-[14C]methyltetrahydrofolate uptake in Lactobacillus casei at 1.5 X 10^-5 M relative to control. Format: functional. A digest of the protocol: as §1
In experiment [9] the target is T1, Thymidylate synthase (Lactobacillus casei). Kind of experiment: Inhibition of Lactobacillus casei thymidylate synthase assessed as conversion of dUMP32 to dTP32PP at 1 X 10^-4 M after 30 mins relative to control. To be noted: Lacticaseibacillus casei.
The subject of experiment [10] is Lacticaseibacillus casei. Kind of experiment: Inhibition of 5-[14C]methyltetrahydrofolate uptake in Lactobacillus casei at 1 X 10^-4 M relative to control. Type of experiment: functional. A digest of the protocol:
as §1

Experiment [11] deals with Dihydrofolate reductase (Lactobacillus casei) (UniProt P00381). Kind of experiment: Inhibition of Lactobacillus casei DHFR at 6.2 X 10^-5 M relative to control. The following applies: Lacticaseibacillus casei.
Experiment [12] has as its system Lacticaseibacillus casei. Kind of experiment: Inhibition of 5-[14C]methyltetrahydrofolate uptake in Lactobacillus casei at 1.6 X 10^-6 M relative to control. Type of experiment: functional. The method, boiled down:
as §1

In brackets after ≈: the same amount, converted by molar mass. Activity calls are given as the source filed them. The calls are words filed in the database; no cut-off is given here.

Dihydrofolate reductase (Lactobacillus casei), sequence (P00381 whole entry): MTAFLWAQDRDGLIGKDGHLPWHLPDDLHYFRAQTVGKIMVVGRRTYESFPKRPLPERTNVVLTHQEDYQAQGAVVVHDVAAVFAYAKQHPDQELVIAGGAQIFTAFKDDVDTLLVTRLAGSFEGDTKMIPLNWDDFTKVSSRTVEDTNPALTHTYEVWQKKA

By inhibition is commonly meant the relative decrease from the control value, in per cent. As for `Cc1ccc(S(=O)(=O)N(Cc2ccc(C(=O)N[C@@H](CCC(=O)O)C(=O)O)cc2)Cc2cnc3nc(N)nc(O)c3n2)cc1`, the “growth inhibition (GI)” value with Lacticaseibacillus casei [1], with Enterococcus faecium [2], with Lacticaseibacillus casei [3], in the experiment with Enterococcus faecium [4] and with Pediococcus was “inactive” in each case. Further, the inhibition in [5] was determined as 32%; in experiment [6], 12%. At 0.4 µM the inhibition in the experiment on Lacticaseibacillus casei [7] was 50%.

For `COC(=O)c1ccc(CN(Cc2cnc3nc(N)nc(O)c3n2)S(=O)(=O)c2ccc(C)cc2)cc1`, the inhibition turned out to be 23% in [5] and 16% in [6]. Besides, at 15 µM the inhibition in the experiment on Lacticaseibacillus casei [8] was 50%.

Take `COC(=O)c1ccc(CN(CC2=Nc3c(N)nc(N)nc3NC2)S(=O)(=O)c2ccc(C)cc2)cc1`: the inhibition in [5] and in experiment [9] was 0% each time. For the same molecule, in the experiment with Lacticaseibacillus casei [10], the inhibition at 100 µM is 32%.

For orientation: GI50 means the concentration that inhibits growth by half. For the molecule `Cc1ccc(S(=O)(=O)N(Cc2ccc(C(=O)N[C@@H](CCC(=O)O)C(=O)O)cc2)Cc2cnc3nc(N)nc(N)c3n2)cc1`, the GI50 in the experiment with Lacticaseibacillus casei [1] was 0.2 µg/mL (≈ 0.329 µM); in the experiment on Enterococcus faecium [2], 3.8 µg/mL (≈ 6.24 µM). The “growth inhibition (GI)” value in the experiment on Lacticaseibacillus casei [3], in the experiment on Enterococcus faecium [4] and in the experiment with Pediococcus was “inactive” throughout. Also, the inhibition is 50% in experiment [11] and 20% in experiment [9]. The molecule also yielded an inhibition at 0.4 µM in the experiment with Lacticaseibacillus casei [7] of 50%.

`Cc1ccc(S(=O)(=O)N(Cc2ccc(C(=O)O)cc2)Cc2cnc3nc(N)nc(O)c3n2)cc1`: the inhibition turned out to be 25% in experiment [5] and 15% in [6].

For the molecule `Cc1ccc(S(=O)(=O)N(Cc2ccc(C(=O)O)cc2)Cc2cnc3nc(N)nc(N)c3n2)cc1`, the values for the inhibition in [5] and in experiment [9] were 17% and 0%, respectively. Moreover, the inhibition at 1.6 µM with Lacticaseibacillus casei [12] was 50%.

Values taken from ChEMBL document CHEMBL3244306, “Folate analogues altered in the C9-N10 bridge region: N10-Toxylisohomofolic acid and N10-Toxylisohomoaminopterin” (1978).
